Our source for the CC50, IC50 and Activity values is ChEMBL document CHEMBL2401707, “Potentiating 1-(2-hydroxypropyl)-2-styryl-5-nitroimidazole derivatives against antibacterial agents: design, synthesis and biology analysis” (Eur J Med Chem, 2013).

Converted amounts (≈) assume the structure as drawn.

Series [1] is described as follows: Cytotoxicity against human macrophages assessed as cell viability after 24 hrs by MTT assay. In kind it is cell-based, Macrophage. A digest of the protocol: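 Human macrophages in DMEM with 10% FBS and antimycotic, 1.8×10⁴ cells/well. Exposed to 160, 40, 10, 2.5 and 0.25 µg/mL compound (added in 10% DMSO) for 24 h at 37 °C, 5% CO₂. MTT (2.5 mg/mL) added for a further 4 h, formazan dissolved in DMSO.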
For orientation: Tetrazolium dyes change colour on reduction, which living cells bring about.

For series [2], the system named is Bacillus subtilis. Put plainly: Antibacterial activity against Bacillus subtilis assessed as survival after 24 hrs by MTT assay. It is filed as functional, organism-based. In a few lines:
(§1)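 Broth microdilution in Mueller-Hinton broth. Cells grown to mid-log phase, diluted 10000-fold, and 10⁶ to 10⁷ CFU inoculated per well. Incubated 37 °C for 24 h. Drug-containing medium then added to final 40, 10, 2.5 and 0.25 µg/mL. After 12 h, MTT in PBS added; 4 h later medium discarded and formazan dissolved in DMSO. A490 read; at least three replicates.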

The subject of series [3] is Bacillus thuringiensis. Briefly: Antibacterial activity against Bacillus thuringiensis assessed as survival after 24 hrs by MTT assay. In kind it is functional, organism-based. A digest of the protocol:
as §1

The subject of series [4] is Pseudomonas aeruginosa. Put plainly: Antibacterial activity against Pseudomonas aeruginosa assessed as survival after 24 hrs by MTT assay. It is filed as functional, organism-based. A digest of the protocol: as §1
Series [5] concerns Escherichia coli. Briefly: Antibacterial activity against Escherichia coli assessed as survival after 24 hrs by MTT assay. It is filed as functional, organism-based. In a few lines:
as §1

Series [6] is described as follows: Inhibition of Escherichia coli FabH overexpressed in Escherichia coli DH10B using holo-ACP as substrate after 1 min. A digest of the protocol: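 Enzyme was purified by Ni-NTA with imidazole gradient elution and stored in 20 mM Tris pH 7.6, 100 mM NaCl, 1 mM DTT, 20% glycerol. Reaction: 0.5 nM E. coli FabH, 20 mM Na₂HPO₄ pH 7.0, 0.5 mM DTT, 0.25 mM MgCl₂, 2.5 µM holo-ACP, preincubated 1 min. Started with acetyl-CoA, NADH and NADPH mix; ran 19 min. Stopped with ice-cold TCA; ³H incorporation in pellet counted by liquid scintillation. Inhibitors added from DMSO stock, final DMSO ≤2%; IC50 determined.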

A short description of series [7]: Cytotoxicity against human macrophages assessed as morphological changes at 2.5 to 160 ug/mL after 24 hrs by phase contrast microscopic analysis. It is filed as cell-based. The settings on record: macrophage. A digest of the protocol:
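Human macrophages exposed for 24 h to 2.5, 10, 40 and 160 µg/mL, Giemsa-stained and examined by phase contrast microscopy. Morphology compared with untreated control cells. The minimum cytotoxic concentration is the level causing a microscopically detectable alteration of normal cell morphology.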

Regarding `CC(O)Cn1c([N+](=O)[O-])cnc1/C=C/c1cccc(Cl)c1` (centres undefined), the CC50 at 24 h in series [1] is 520 nM. Also, the half-inhibitory concentration (IC50) in series [2] is 55.3 µg/mL (≈ 180 µM); in series [3], 21.4 µg/mL (≈ 69.5 µM); in series [4], 35 µg/mL (≈ 114 µM); in series [5] it was 86.7 µg/mL (≈ 282 µM).

As for `CC(O)Cn1c([N+](=O)[O-])cnc1/C=C/c1ccc2ccccc2c1` (centres undefined), in series [1], the CC50 at 24 h worked out at 790 nM. For the same molecule, the IC50 stood at 43200 nM in series [6]; 23.5 µg/mL (≈ 72.7 µM) in series [2]; 52.2 µg/mL (≈ 161 µM) in series [3]; 42.1 µg/mL (≈ 130 µM) in series [4]; 108 µg/mL (≈ 335 µM) in series [5].

On to `CC(O)Cn1c([N+](=O)[O-])cnc1/C=C/c1ccc([N+](=O)[O-])cc1` (centres undefined), for which the cytotoxic concentration (CC50) at 24 h in series [1] was 410 nM. Moreover, the IC50 in series [6] was 4600 nM; in series [2], 32.5 µg/mL (≈ 102 µM); in series [3], 11.7 µg/mL (≈ 36.8 µM); in series [4] it was 5.9 µg/mL (≈ 18.5 µM); in series [5], 36.8 µg/mL (≈ 116 µM).

Take `COc1ccc(/C=C/c2ncc([N+](=O)[O-])n2CC(C)O)cc1` (centres undefined): the CC50 at 24 h in series [1] worked out at 560 nM. Besides, the half-maximal inhibitory concentration (IC50) in series [6] came out at 9500 nM; in series [2], 12.3 µg/mL (≈ 40.6 µM); in series [3], 13.6 µg/mL (≈ 44.8 µM); in series [4], 42.8 µg/mL (≈ 141 µM); in series [5], 46.1 µg/mL (≈ 152 µM).

For the molecule `CC(O)Cn1c([N+](=O)[O-])cnc1/C=C/c1cccc([N+](=O)[O-])c1` (centres undefined), in series [1], the CC50 at 24 h is 430 nM. Moreover, the IC50 turned out to be 5100 nM in series [6]; 31.1 µg/mL (≈ 97.7 µM) in series [2]; 20.6 µg/mL (≈ 64.7 µM) in series [3]; 32.7 µg/mL (≈ 103 µM) in series [4]; 38.8 µg/mL (≈ 122 µM) in series [5].

As to `NC[C@H]1O[C@H](O[C@H]2[C@H](O)[C@@H](O[C@H]3O[C@H](CO)[C@@H](O)[C@H](N)[C@H]3O)[C@H](N)C[C@@H]2N)[C@H](O)[C@@H](O)[C@@H]1O` [KANAMYCIN], the IC50 was determined as 6300 nM in series [6]; 8.9 µg/mL (≈ 18.4 µM) in series [2]; 9.5 µg/mL (≈ 19.6 µM) in series [3]; 6.8 µg/mL (≈ 14 µM) in series [4]; 47.3 µg/mL (≈ 97.6 µM) in series [5].

Take `CC(O)Cn1c([N+](=O)[O-])cnc1/C=C/c1ccc(Cl)cc1` (centres undefined): the half-maximal cytotoxic concentration (CC50) at 24 h in series [1] was 980 nM. Further, the IC50 worked out at 79.5 µg/mL (≈ 258 µM) in series [2], 52.5 µg/mL (≈ 171 µM) in series [3], 17.6 µg/mL (≈ 57.2 µM) in series [4] and 102 µg/mL (≈ 331 µM) in series [5].

In the case of `COc1ccccc1/C=C/c1ncc([N+](=O)[O-])n1CC(C)O` (centres undefined), in series [1], the CC50 at 24 h was 480 nM. In addition, the IC50 was 10.5 µg/mL (≈ 34.6 µM) in series [2], 19.1 µg/mL (≈ 63 µM) in series [3], 83.8 µg/mL (≈ 276 µM) in series [4] and 78.6 µg/mL (≈ 259 µM) in series [5].

For `CC(O)Cn1c([N+](=O)[O-])cnc1/C=C/c1ccccc1` (centres undefined), in series [1], the CC50 at 24 h was found to be 1500 nM. The half-inhibitory concentration (IC50) in series [2] was 78.9 µg/mL (≈ 289 µM); in series [3], 45.6 µg/mL (≈ 167 µM); in series [4], 28 µg/mL (≈ 102 µM); in series [5], more than 200 µg/mL.

Turning to `CC(O)Cn1c([N+](=O)[O-])cnc1/C=C/c1ccc(Br)cc1` (centres undefined), the CC50 at 24 h in series [1] worked out at 550 nM. Besides, the IC50 in series [2] was 38 µg/mL (≈ 108 µM); in series [3] it was 56.2 µg/mL (≈ 160 µM); in series [4], 15.2 µg/mL (≈ 43.2 µM); in series [5], 50.8 µg/mL (≈ 144 µM).

Take `CC(O)Cn1c([N+](=O)[O-])cnc1/C=C/c1c(F)cccc1Cl` (centres undefined): in series [1], the CC50 at 24 h turned out to be 710 nM. Also, the IC50 in series [2] was 112 µg/mL (≈ 343 µM); in series [3] it was 6.1 µg/mL (≈ 18.7 µM); in series [4], 5.7 µg/mL (≈ 17.5 µM); in series [5] it was 119 µg/mL (≈ 365 µM).

With `CC(O)Cn1c([N+](=O)[O-])cnc1/C=C/c1ccccc1Cl` (centres undefined), the CC50 at 24 h in series [1] was determined as 480 nM. Moreover, the 50% inhibitory concentration (IC50) in series [6] was 11500 nM; in series [2] it was 7.5 µg/mL (≈ 24.4 µM); in series [4], 15.4 µg/mL (≈ 50 µM); in series [5], 56.3 µg/mL (≈ 183 µM).

As to `Cc1ccc(/C=C/c2ncc([N+](=O)[O-])n2CC(C)O)cc1` (centres undefined), in series [1], the 50% cytotoxic concentration (CC50) at 24 h stood at 860 nM. Moreover, the concentration for half-maximal inhibition (IC50) came to 78800 nM in series [6]; 8.9 µg/mL (≈ 31 µM) in series [2]; 8.6 µg/mL (≈ 29.9 µM) in series [3]; 22.8 µg/mL (≈ 79.4 µM) in series [4]; 111 µg/mL (≈ 388 µM) in series [5].

Regarding `COc1cccc(/C=C/c2ncc([N+](=O)[O-])n2CC(C)O)c1` (centres undefined), in series [1], the CC50 at 24 h came to 1300 nM. Also, the IC50 was determined as 25.7 µg/mL (≈ 84.7 µM) in series [2], 56.2 µg/mL (≈ 185 µM) in series [3], 6.7 µg/mL (≈ 22.1 µM) in series [4] and 181 µg/mL (≈ 595 µM) in series [5].

With `CC(O)Cn1c([N+](=O)[O-])cnc1/C=C/c1cccc(Br)c1` (centres undefined), the CC50 at 24 h in series [1] was 620 nM. In addition, the IC50 was found to be 10800 nM in series [6]; 15.3 µg/mL (≈ 43.4 µM) in series [2]; 8.2 µg/mL (≈ 23.3 µM) in series [3]; 30.9 µg/mL (≈ 87.7 µM) in series [4]; 45.4 µg/mL (≈ 129 µM) in series [5].

`CC(O)Cn1c([N+](=O)[O-])cnc1/C=C/c1ccc(F)cc1` (centres undefined): the 50% cytotoxic concentration (CC50) at 24 h in series [1] was found to be 420 nM. The half-maximal inhibitory concentration (IC50) in series [2] was found to be 47.1 µg/mL (≈ 162 µM); in series [3], 28.1 µg/mL (≈ 96.5 µM); in series [4], 24.2 µg/mL (≈ 83.1 µM); in series [5] it was 45.3 µg/mL (≈ 156 µM).

For the molecule `CC(O)Cn1c([N+](=O)[O-])cnc1/C=C/c1ccccc1[N+](=O)[O-]` (centres undefined), in series [7], the Activity entry is listed as “Non-toxic”. For the same molecule, in series [1], the CC50 at 24 h was found to be 1090 nM. Also, the 50% inhibitory concentration (IC50) was found to be 11000 nM in series [6]; 12.3 µg/mL (≈ 38.6 µM) in series [2]; 72.9 µg/mL (≈ 229 µM) in series [3]; 7.4 µg/mL (≈ 23.2 µM) in series [4]; 40.3 µg/mL (≈ 127 µM) in series [5].

For the molecule `CC(O)Cn1c([N+](=O)[O-])cnc1/C=C/c1cccc(F)c1` (centres undefined), in series [1], the CC50 at 24 h was found to be 1030 nM. The IC50 in series [6] worked out at 8900 nM; in series [2], 11.8 µg/mL (≈ 40.5 µM); in series [3], 79.2 µg/mL (≈ 272 µM); in series [4], 15 µg/mL (≈ 51.5 µM); in series [5] it was 120 µg/mL (≈ 412 µM).

As to `CC(O)Cn1c([N+](=O)[O-])cnc1/C=C/c1ccc(Cl)cc1Cl` (centres undefined), the 50% cytotoxic concentration (CC50) at 24 h in series [1] worked out at 810 nM. The half-inhibitory concentration (IC50) is 58.1 µg/mL (≈ 170 µM) in series [2], 18.8 µg/mL (≈ 54.9 µM) in series [3], 8.7 µg/mL (≈ 25.4 µM) in series [4] and 111 µg/mL (≈ 325 µM) in series [5].

As for `CC(O)Cn1c([N+](=O)[O-])cnc1/C=C/c1ccc(N(C)C)cc1` (centres undefined), in series [1], the half-maximal cytotoxic concentration (CC50) at 24 h worked out at 680 nM. Further, the IC50 in series [2] is 56.5 µg/mL (≈ 179 µM); in series [3], more than 200 µg/mL; in series [4] it was 75 µg/mL (≈ 237 µM); in series [5], 108 µg/mL (≈ 342 µM).

In the case of `CC(O)Cn1c([N+](=O)[O-])cnc1/C=C/c1ccccc1F` (centres undefined), in series [1], the 50% cytotoxic concentration (CC50) at 24 h came out at 1410 nM. Moreover, the IC50 in series [2] stood at 3.4 µg/mL (≈ 11.7 µM); in series [3], 60.3 µg/mL (≈ 207 µM); in series [4] it was 39.4 µg/mL (≈ 135 µM); in series [5] it was 72.7 µg/mL (≈ 250 µM).

On to `CC(O)Cn1c([N+](=O)[O-])cnc1/C=C/c1ccccc1Br` (centres undefined), for which the CC50 at 24 h in series [1] is 490 nM. In addition, the IC50 was 6 µg/mL (≈ 17 µM) in series [2], 11.4 µg/mL (≈ 32.4 µM) in series [3], 11.1 µg/mL (≈ 31.5 µM) in series [4] and 63.6 µg/mL (≈ 181 µM) in series [5].

What is called CC50 is the concentration that lowers cell viability or growth by half. As usually defined, the IC50 is the concentration that gives 50% inhibition.
